What was measured:
[1] = molecular target: T1, Xanthine dehydrogenase/oxidase (Bos taurus, UniProt P80457); assay: Inhibition of bovine xanthine oxidase at 2 X 10^-5 M; details: cattle; for inhibition (INH): 20 µM
Method in brief: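 Bovine xanthine oxidase, diluted 1:300 to give ΔOD292 of 0.09–0.12 per min, starts the reaction in 0.05 M phosphate buffer pH 7.5 with hypoxanthine at 3×10^-5 M plus inhibitor.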

[2] = Dissociation constant, apparent pKa of the compound; assay type: physicochemical
[3] = Association constant, apparent pKa of the compound; assay type: physicochemical
[4] = molecular target: T1, Xanthine dehydrogenase/oxidase; assay: Inhibition of bovine xanthine oxidase; details: read-out: I50

T1 sequence (P80457 whole entry): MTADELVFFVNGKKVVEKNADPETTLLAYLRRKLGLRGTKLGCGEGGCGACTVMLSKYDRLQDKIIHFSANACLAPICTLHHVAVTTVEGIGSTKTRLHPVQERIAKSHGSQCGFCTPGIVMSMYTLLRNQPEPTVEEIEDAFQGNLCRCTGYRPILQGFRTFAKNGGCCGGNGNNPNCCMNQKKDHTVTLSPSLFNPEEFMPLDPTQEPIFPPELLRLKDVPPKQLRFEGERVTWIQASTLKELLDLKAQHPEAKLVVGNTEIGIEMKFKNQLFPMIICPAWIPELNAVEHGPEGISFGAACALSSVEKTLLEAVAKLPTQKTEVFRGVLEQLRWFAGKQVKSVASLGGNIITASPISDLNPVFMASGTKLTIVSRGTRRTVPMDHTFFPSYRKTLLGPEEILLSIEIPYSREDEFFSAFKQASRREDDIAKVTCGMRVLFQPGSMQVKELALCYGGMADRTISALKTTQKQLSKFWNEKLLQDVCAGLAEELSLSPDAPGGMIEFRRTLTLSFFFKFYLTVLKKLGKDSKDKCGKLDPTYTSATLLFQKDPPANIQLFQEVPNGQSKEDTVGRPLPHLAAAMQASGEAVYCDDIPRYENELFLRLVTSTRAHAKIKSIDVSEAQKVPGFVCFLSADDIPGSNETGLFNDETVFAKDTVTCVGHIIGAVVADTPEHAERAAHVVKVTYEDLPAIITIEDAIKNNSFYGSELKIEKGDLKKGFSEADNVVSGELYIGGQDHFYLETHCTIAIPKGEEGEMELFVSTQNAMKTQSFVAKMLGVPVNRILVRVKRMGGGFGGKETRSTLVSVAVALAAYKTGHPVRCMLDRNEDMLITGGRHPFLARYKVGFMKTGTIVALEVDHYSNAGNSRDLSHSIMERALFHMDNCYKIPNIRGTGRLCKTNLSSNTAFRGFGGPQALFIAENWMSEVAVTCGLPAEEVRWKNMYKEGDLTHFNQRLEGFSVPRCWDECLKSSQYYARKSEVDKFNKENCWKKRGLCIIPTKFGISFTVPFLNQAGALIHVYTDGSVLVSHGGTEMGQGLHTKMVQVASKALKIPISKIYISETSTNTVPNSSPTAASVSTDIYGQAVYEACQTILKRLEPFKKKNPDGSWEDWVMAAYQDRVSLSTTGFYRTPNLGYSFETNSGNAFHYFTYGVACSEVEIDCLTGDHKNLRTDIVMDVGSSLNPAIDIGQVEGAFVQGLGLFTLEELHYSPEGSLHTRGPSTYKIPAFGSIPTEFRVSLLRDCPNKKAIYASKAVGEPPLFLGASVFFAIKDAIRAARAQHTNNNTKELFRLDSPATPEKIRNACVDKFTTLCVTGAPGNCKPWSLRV

| inhibition (INH) [1] | IC50 [4] [µM] | SMILES | also measured |
| --- | --- | --- | --- |
|  | 40 | FC(F)(F)c1cnc(-c2cccnc2)[nH]1 | pKa [2]: 10.2; pKa [3]: 3.5 |
| Not Active |  | c1cc(-c2ncc[nH]2)ccn1 |  |
| Not Active |  | c1cncc(-c2ncc[nH]2)c1 |  |
|  | 0.35 | O=[N+]([O-])c1cnc(-c2ccncc2)[nH]1 |  |
|  | 1.3 | O=[N+]([O-])c1cnc(-c2cccnc2)[nH]1 |  |
| Not Active |  | Cc1cnc(-c2ccncc2)[nH]1 |  |
| Not Active |  | Cc1cnc(-c2cccnc2)[nH]1 |  |
|  |  | O=C(O)c1cnc(-c2ccncc2)[nH]1 | inhibition at 20 µM [1]: 34% |
|  |  | COC(=O)c1cnc(-c2ccncc2)[nH]1 | inhibition at 20 µM [1]: 10% |
|  | 5.6 | N#Cc1cnc(-c2ccncc2)[nH]1 |  |
|  | 5.8 | O=C(O)c1nc(-c2ccncc2)[nH]c1C(=O)O |  |
|  | 1 | O=C(O)c1nc(-c2cccnc2)[nH]c1C(=O)O |  |
| Not Active |  | COC(=O)c1nc(-c2ccncc2)[nH]c1C(=O)OC | pKa [2]: 7.15; pKa [3]: 3.98 |
| Not Active |  | COC(=O)c1nc(-c2cccnc2)[nH]c1C(=O)OC |  |
|  |  | NC(=O)c1nc(-c2ccncc2)[nH]c1C(N)=O | inhibition at 20 µM [1]: 14% |
| Not Active |  | NC(=O)c1nc(-c2cccnc2)[nH]c1C(N)=O |  |
|  | 0.02 | N#Cc1nc(-c2ccncc2)[nH]c1C#N |  |
|  | 35 | N#Cc1nc(-c2cccnc2)[nH]c1C#N |  |
|  | 0.5 | N#Cc1nc(-c2ccncc2)[nH]c1C(N)=O |  |
|  |  | Clc1nc(-c2cccnc2)[nH]c1Cl | inhibition at 20 µM [1]: 29% |
|  | 20 | Brc1nc(-c2cccnc2)[nH]c1Br |  |
|  | 2 | FC(F)(F)c1cnc(-c2ccncc2)[nH]1 | pKa [2]: 9.73; pKa [3]: 3.76 |
|  |  | Clc1ccc2[nH]c(-c3ccncc3)nc2c1 | pKa [2]: 10; pKa [3]: 3.5 |
|  | 15 | Clc1cc2nc(-c3ccncc3)[nH]c2cc1Cl | pKa [2]: 9.33; pKa [3]: 3 |
| Not Active |  | c1cnc2[nH]c(-c3ccncc3)nc2c1 |  |
| Not Active |  | c1cncc(-c2nc3cccnc3[nH]2)c1 |  |
|  | 13 | c1cc(-c2nc3cnccc3[nH]2)ccn1 |  |
|  |  | c1cncc(-c2nc3cnccc3[nH]2)c1 | inhibition at 20 µM [1]: 23% |
| Not Active |  | c1ccc2[nH]c(-c3ccncc3)nc2c1 | pKa [2]: 10.9; pKa [3]: 3.85 |
| Not Active |  | Clc1ccc2nc(-c3cccnc3)[nH]c2c1 |  |

| SMILES | inhibition (INH) [1] | IC50 [4] [µM] | also measured |
| --- | --- | --- | --- |
| O=[N+]([O-])c1c[nH]cn1 | Not Active |  | pKa [2]: 9 |

From ChEMBL document CHEMBL3271969, “2-pyridylimidazoles as inhibitors of xanthine oxidase” (J Med Chem, 1977)
